# KCNQ1 inh: inhibitors of human KCNQ1 potassium channel; P51787; B-score at 10 µM; CHO-K1 KCNQ1, FluxOR thallium flux fluorescence; stronger effect = higher value; actives 1.3% (n = 310,000); AID 2642;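 active = compounds whose thallium flux B-score, printed positive for inhibition, exceeds three library SD while starting fluorescence stays within three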;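 note: channel opened by potassium depolarization with thallium stimulus after 20 min compound exposure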
# hERG rescue: shields human hERG channel from block by proarrhythmic agents; Q12809; CHO-hERG, FluxOR thallium flux, dofetilide IC70 present; activation (rescue from dofetilide block), less the hit threshold, % at 10 µM; actives 0.51% (n = 310,000);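 active = activation above the mean of controls blocked by dofetilide plus 5 SD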;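 note: thallium influx through hERG after potassium depolarization seen as dye fluorescence rise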
# KCNK9 block: inhibitors of human KCNK9 two-pore domain potassium channel. HEK293 KCNK9, FluxOR thallium flux fluorescence; stronger effect = lower value. Q9NPC2. B-score at 10 µM. actives 1.2% (n = 310,000);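 active = ratio B-score over 3 SD below the library mean, with starting fluorescence within 5 SD of its mean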;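 note: negative B-score means less thallium flux so channel inhibition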
# KCNK3 block: human KCNK3 channel inhibition, primary screen; O14649; CHO-KCNK3 thallium flux, FluxOR fluorescence; stronger effect = lower value; B-score at 10 µM; actives 0.84% (n = 340,000); AID 602410;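 active = B-score under library mean minus 4 SD, starting fluorescence ratio at most library mean plus 5 SD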;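 note: more negative B-score means stronger inhibition of thallium flux through KCNK3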
# KCNQ1 pot: potentiators or activators of human KCNQ1 potassium channel. B-score at 10 µM. CHO-K1 KCNQ1, thallium flux FluxOR fluorescence; stronger effect = higher value. actives 0.35% (n = 310,000). AID 2648;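 active = fluorescence ratio B-score, a plate-corrected score, at least three library SD, with initial intensity B-score within 5 SD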
#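 Material: CHO-K1 cells stably expressing KCNQ1. Medium: assay buffer for compound exposure, DMSO matched across wells. Reagent: K+/Tl+ depolarizing stimulus. Compound dosing: single-concentration screen. Times: 37 °C overnight plating, 90-min dark dye load, 20-min compound pretreatment. Technique: FluxOR Tl+ flux fluorescence.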
# Kir21 block: Kir2.1 (mouse) channel inhibition | P35561 | HEK293-Kir2.1, FluxOR thallium flux fluorescence; stronger effect = lower value | B-score at 10 µM | actives 0.85% (n = 310,000) | AID 1672;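 active = fluorescence ratio B-score at or below minus 3 SD of library scores, with starting-brightness B-score within 2 SD, cut at about -4.2 in these data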;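 note: channel flux triggered by added potassium and thallium sulfate stimulus; B-score of peak minus minimum fluorescence over baseline after thallium stimulus; more negative B-score means stronger Kir2.1 block with less thallium influx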
# Target sequence (P35561 whole entry, looked up): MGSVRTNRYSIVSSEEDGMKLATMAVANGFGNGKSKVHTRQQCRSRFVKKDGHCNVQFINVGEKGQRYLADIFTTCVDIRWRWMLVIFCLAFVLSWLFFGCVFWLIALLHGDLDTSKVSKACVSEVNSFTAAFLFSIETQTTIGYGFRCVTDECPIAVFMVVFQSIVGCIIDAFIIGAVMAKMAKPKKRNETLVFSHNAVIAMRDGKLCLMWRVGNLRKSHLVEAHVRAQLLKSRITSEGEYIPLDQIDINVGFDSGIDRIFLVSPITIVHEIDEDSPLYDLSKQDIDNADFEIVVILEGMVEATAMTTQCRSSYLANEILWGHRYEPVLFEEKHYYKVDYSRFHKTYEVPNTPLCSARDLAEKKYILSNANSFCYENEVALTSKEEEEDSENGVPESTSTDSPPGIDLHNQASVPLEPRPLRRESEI
# Active calls of the source: *; i = inactive; . = no result given; ! = not confirmed by another sample. Rows were chosen to be rich in hits. Some 3.7% of all compounds tested hit in one or more screens of this group.
SMILES,KCNQ1 inh,hERG rescue,KCNK9 block,KCNK3 block,KCNQ1 pot,Kir21 block
C/C(=C/CCC(C)[C@H]1CC[C@@]2(C)C3=C(CC[C@]12C)[C@@]1(C)CCC(=O)C(C)(C)[C@@H]1CC3)C(=O)O (stereo partly drawn),i,39.1*,i,i,26*,0.21
CCOc1cc(/C=C2\COc3ccccc3C2=O)cc(Br)c1OCC(=O)N(C)C,i,-12.1,i,i,i,-4.98*
CC(=O)N(c1ccccc1)C(C(=O)c1ccccc1)c1ccccc1 (stereo not drawn),.,.,.,i,.,.
COc1cc(-c2noc(C)c2C(=O)NCCc2ccccc2)cc(OC)c1OC,.,.,.,i,.,.
CCOC(=O)C1=C(C)N=C2SCCC(=O)N2C1c1cccs1 (stereo not drawn),i,-1.0,i,i,i,-0.05
CCOc1ccccc1C=C1SC(=S)N(CC)C1=O,.,.,.,-9.66*,.,.
O=[N+]([O-])/C=C\c1ccc(N2CCCC2)c(F)c1,i,-12.5,i,-9.59*,i,-1.43
CCc1cccc(NC(=O)C2CCN(c3ncnc4sc(C)c(C)c34)CC2)c1,.,.,.,-10.8*,.,.
N#Cc1cc([N+](=O)[O-])ccc1N1CCCC1,i,-2.0,i,i,i,-1.05
CCc1ccc(-c2nc(CS(=O)CC(=O)NC3CCCCCC3)c(C)o2)cc1 (stereo not drawn),i,-6.6,i,i,i,0.75
CSCCC(NC(=O)c1ccccc1Cl)C(=O)Nc1cccc(S(=O)(=O)N2CCCC2)c1 (stereo not drawn),i,-9.5,i,i,i,1.63
O=C(O)c1cn(-c2ccc(F)cc2)c2cc(N3CCNCC3)c(F)cc2c1=O,.,.,.,i,.,.
Cc1cc(Br)ccc1OCC(=O)NNC(=O)Cc1ccccc1,i,-7.0,i,i,i,1.36
COc1cccc(OCCOc2ccc(/C=C3\C(=N)N4N=C(S(C)(=O)=O)SC4=NC3=O)cc2OC)c1,i,-11.9,i,i,i,1.21
CC1CCC(NC(=O)COC(=O)c2n[nH]c(=O)c3ccccc23)CC1 (stereo not drawn),i,-11.5,i,i,i,2.73
O=C(NCc1nc2ncc(Br)cc2[nH]1)c1ccccc1,i,6.2*,i,i,i,0.24
O=C(NC(=S)Nc1nc(-c2ccccc2)cs1)c1cccs1,i,17.2*,i,i,17*,-0.09
CCOc1cccc(Oc2ccc(C(F)(F)F)cn2)c1,i,-3.9,-7.88*,i,i,-1.52
Cc1ccc2nsnc2c1S(=O)(=O)Nc1ccccc1C(=O)O,i,0.3,i,i,i,-0.4
Brc1ccccc1OCCCCn1cnc2ccccc21,8*,-20.9,i,i,i,-0.21
O=C1CCCC(=O)C1=C1SCCCS1,i,-8.0,i,i,i,0.56
O=C(Nc1ccc2c(c1)CCC2)Nc1ccc(F)cc1F,i,-8.1,i,i,i,0.79
CC1(C)C(=O)Nc2ccccc2N1C(=O)COC(=O)CSc1ccc(Cl)cc1,.,.,.,i,.,.
CCc1nc(SCC(=O)Nc2cc(OC)ccc2OC)c2c(C)c(C)sc2n1,i,-5.7,-6.62*,i,i,-0.5
O=C(O)CN1C(=O)Nc2ccc(Br)cc2C1c1ccccc1 (stereo not drawn),i,-7.1,i,i,i,-1.25
SMILES,KCNQ1 inh,hERG rescue,KCNK9 block,KCNK3 block,KCNQ1 pot,Kir21 block
COC(=O)c1cc(NC(=O)c2cc(-c3ccc(C(F)(F)F)cc3)oc2C(F)(F)F)ccc1N1CCOCC1,8*,1.9,i,i,i,1.72
O=C(CCCN1C(=O)/C(=C/c2ccc(F)cc2)SC1=S)NCCCn1ccnc1,i,-13.7,i,i,i,-4.68*
COc1ccc(/C=C/C(=O)c2ccc3c(c2)OCO3)c(OC)c1,i,-5.0,i,i,i,-1.15
CCCCNC(=O)C1c2ccccc2Oc2ccccc21,i,-12.3,i,i,i,-0.87
COc1cc(NC(=O)c2cc3cccc(OC)c3o2)cc(C(=O)Nc2cccc(C(F)(F)F)c2)c1,7*,-25.5,i,i,i,0.65
CC(=O)COc1ccc2c(C)c(C)c(=O)oc2c1,i,-2.4,i,i,i,-0.4
CCc1cc2c(=O)c(-c3ccc4c(c3)OCCO4)coc2cc1OS(C)(=O)=O,6*,-11.8,i,i,i,-0.71
CSc1ccc(/C=N/NC(=O)c2cccs2)cc1,i,24.6*,i,i,46*,0.17
COc1cccc(CN(C)CC(=O)NCc2ccc(F)cc2)c1OC,i,-4.9,i,i,i,0.6
COc1cc(/C=C/c2nc(N)nc(-c3ccccc3O)n2)cc(OC)c1OC,i,-12.8,-7.69*,i,i,-1.18
Cc1ccc(C2Cc3cc(O)c(O)cc3CN2)cc1 (stereo not drawn),i,-4.5,i,i,i,-7.5*
COc1cc(/C=C2/C(=O)N(c3ccc(Br)cc3)N=C2C)cc(OC)c1OC,8*,-7.8,i,i,i,-0.1
Cc1cccc(N=Cc2cc(Br)cc(Cl)c2O)c1,i,4.1,i,i,i,-0.97
COCc1c(C(=O)NCCOc2ccc(Cl)cc2)oc2ccccc12,.,.,.,-8.89*,.,.
Cn1cc(SCC(=O)N2CCOCC2)c2ccccc21,i,-5.2,i,i,i,1.05
CNC(=O)COC(=O)c1ccc2c(c1)S(=O)(=O)c1ccccc1C2=O,i,-3.8,i,i,i,0.67
NC(=O)COC(=O)c1ccc(Cl)c(S(=O)(=O)N(Cc2ccccc2)c2ccc(Cl)cc2)c1,i,-8.3,i,i,i,0.24
O=C(Oc1cccc2c(O)cccc12)c1ccccc1,i,-7.1,i,i,i,-5.42*
FC(F)(F)c1cccc(NC(=S)Nc2ccc(Cl)c(Cl)c2)c1,7*,-26.5,i,i,i,-0.11
CC(=O)N(C1=C(N)C(=O)c2ccccc2C1=O)C(C)C,i,6.3*,i,i,i,-0.45
CC1CCN(c2nc(Cl)nc(Nc3ccc([N+](=O)[O-])cc3)n2)CC1,8*,-4.7,i,i,i,-0.3
Cc1ccc(/C=N/NC(=O)CNC(=O)c2cccs2)o1,i,-6.4,i,i,i,-5.46*
COc1ccccc1NC(=O)Cc1coc2cc(C)ccc12,i,-6.3,i,i,i,-3.5

# Screening data: PubChem BioAssay, Johns Hopkins Ion Channel Center
